Laboratory results as given in ChEMBL document CHEMBL1806372, “Cytotoxic ring A-modified steroid analogues derived from Grundmann's ketone” (Eur J Med Chem, 2011).
Activity calls are given as the source filed them. No cut-off for these calls is given here.

Experiments:
Assay type in all cases: functional
COLO 205 = assay: Growth inhibition of human COLO205 cells assessed as cell growth at 10^-5 M after 48 hrs by sulforhodamine B assay; settings: COLO 205, 48 h, read-out: Activity
Outline: (§1)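 NCI 60-cell panel single high-dose screen: compound applied at 10^-5 M for 48 h, endpoint by sulforhodamine B protein-binding dye. Values reported as growth percent of treated cells relative to untreated control cells.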

HCC 2998 = assay: Growth inhibition of human HCC2998 cells assessed as cell growth at 10^-5 M after 48 hrs by sulforhodamine B assay; settings: HCC 2998, 48 h, read-out: Activity; outline: as §1
UACC-62 [1] = assay: Growth inhibition of human UACC62 cells assessed as cell growth at 10^-5 M after 48 hrs by sulforhodamine B assay; settings: UACC-62, 48 h, read-out: Activity
Outline: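 NCI 60-cell panel single-dose screen under the NCI protocol. Cells are exposed to compound at one concentration (10^-5 M) for 48 h. The end point is protein staining with sulforhodamine B. Each line is reported as percent growth of treated cells relative to untreated control cells.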

MCF7 = assay: Growth inhibition of human MCF7 cells assessed as cell growth at 10^-5 M after 48 hrs by sulforhodamine B assay; settings: MCF7, 48 h, read-out: Activity
Outline: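 NCI-60 single high-dose screen run under the NCI protocol. Cells were incubated with compound at 10^-5 M for 48 h. The end point was determined by sulforhodamine B protein staining. Results are reported as percent growth of treated cells relative to untreated control cells.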

BT-549 = assay: Growth inhibition of human BT549 cells assessed as cell growth at 10^-5 M after 48 hrs by sulforhodamine B assay; settings: BT-549, 48 h, read-out: Activity; outline: as §1
Aspergillus niger = assay: Antifungal activity against Aspergillus niger assessed as zone of inhibition at 5 uL and 28 degC after 36 hrs by disk diffusion method
Outline: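 Agar disc diffusion with the test compound applied as a 1% (w/v) DMSO solution. Yeasts were grown on AC agar and Aspergillus niger on potato dextrose broth agar, each strain spread evenly. Plates were covered and kept 36 h at 28 °C, and the inhibition zone diameter was read in mm. Clotrimazole served as reference.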

K562 = assay: Growth inhibition of human K562 cells assessed as cell growth at 10^-5 M after 48 hrs by sulforhodamine B assay; settings: K562, 48 h, read-out: Activity; outline: as §1
NCI-H522 [2] = assay: Cytotoxicity against human NCI-H522 cells after 48 hrs by sulforhodamine B assay; settings: NCI-H522, 48 h, read-out: LC50 (the source's name)
Outline: (§2)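 NCI 60 human tumour cell line panel run to the NCI protocol. GI50, TGI and LC50 come from log concentration vs % growth inhibition curves for each cell line. Lines insensitive at the top concentration are reported with ">".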

HCT-116 = assay: Cytotoxicity against human HCT116 cells after 48 hrs by sulforhodamine B assay; settings: HCT-116, 48 h, read-out: LC50 (the source's name); outline: as §2
M14 = assay: Cytotoxicity against human M14 cells after 48 hrs by sulforhodamine B assay; settings: M14, 48 h, read-out: LC50 (the source's name); outline: as §2
SK-MEL-28 [3] = assay: Cytotoxicity against human SK-MEL-28 cells after 48 hrs by sulforhodamine B assay; settings: SK-MEL-28, 48 h, read-out: LC50 (the source's name); outline: as §2
OVCAR-3 = assay: Cytotoxicity against human OVCAR3 cells after 48 hrs by sulforhodamine B assay; settings: OVCAR-3, 48 h, read-out: LC50 (the source's name); outline: as §2
OVCAR-8 = assay: Cytotoxicity against human OVCAR8 cells after 48 hrs by sulforhodamine B assay; settings: OVCAR-8, 48 h, read-out: LC50 (the source's name); outline: as §2
SN12C = assay: Cytotoxicity against human SN12C cells after 48 hrs by sulforhodamine B assay; settings: read-out: LC50 (the source's name); outline: as §2
UO-31 [4] = assay: Cytotoxicity against human UO31 cells after 48 hrs by sulforhodamine B assay; settings: UO-31, 48 h, read-out: LC50 (the source's name)
OVCAR-5 = assay: Growth inhibition of human OVCAR5 cells after 48 hrs by sulforhodamine B assay; settings: OVCAR-5, 48 h
Outline: (§3)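 GI50, TGI and LC50 were derived from log concentration versus % growth inhibition curves for each cell line. GI50 is the concentration giving a 50% decrease in net cell growth. Insensitive lines are reported as greater than the highest concentration.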

UO-31 [5] = assay: Growth inhibition of human UO31 cells after 48 hrs by sulforhodamine B assay; settings: UO-31, 48 h
Outline: (§4)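 NCI 60-cell panel five-dose assay. GI50, TGI and LC50 are derived from log concentration versus % growth inhibition curves. Cell lines insensitive at the top concentration are given a ">" prefix.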

RPMI-8226 = assay: Cytotoxicity against human RPMI8226 cells after 48 hrs by sulforhodamine B assay; settings: RPMI-8226, 48 h, read-out: LC50 (the source's name); outline: as §2
NCI-H23 = assay: Cytotoxicity against human NCI-H23 cells after 48 hrs by sulforhodamine B assay; settings: NCI-H23, 48 h, read-out: LC50 (the source's name); outline: as §2
A549 = assay: Growth inhibition of human A549 cells after 48 hrs by sulforhodamine B assay; settings: A549, 48 h
Outline: (§5)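 From log concentration versus % growth curves, GI50 (50% decrease in net growth), TGI (total growth inhibition) and LC50 (net 50% loss of initial cells) are derived for each line.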

NCI-H226 = assay: Growth inhibition of human NCI-H226 cells after 48 hrs by sulforhodamine B assay; settings: NCI-H226, 48 h; outline: as §3
NCI-H522 [6] = assay: Growth inhibition of human NCI-H522 cells after 48 hrs by sulforhodamine B assay; settings: NCI-H522, 48 h; outline: as §3
SF-295 = assay: Growth inhibition of human SF295 cells after 48 hrs by sulforhodamine B assay; settings: SF-295, 48 h; outline: as §3
U-251 = assay: Growth inhibition of human U251 cells after 48 hrs by sulforhodamine B assay; settings: U-251, 48 h; outline: as §4
LOX IMVI = assay: Growth inhibition of human LOXIMVI cells after 48 hrs by sulforhodamine B assay; outline: as §5
Malme-3M = assay: Growth inhibition of human MALME-3M cells after 48 hrs by sulforhodamine B assay; outline: as §3
MDA-MB-435 = assay: Growth inhibition of human MDA-MB-435 cells after 48 hrs by sulforhodamine B assay; settings: MDA-MB-435, 48 h; outline: as §3
SK-MEL-2 = assay: Growth inhibition of human SK-MEL-2 cells after 48 hrs by sulforhodamine B assay; settings: SK-MEL-2, 48 h; outline: as §3
SK-MEL-28 [7] = assay: Growth inhibition of human SK-MEL-28 cells after 48 hrs by sulforhodamine B assay; settings: SK-MEL-28, 48 h; outline: as §3
UACC-62 [8] = assay: Growth inhibition of human UACC62 cells after 48 hrs by sulforhodamine B assay; settings: UACC-62, 48 h; outline: as §4

With `CC(C)CCC[C@@H](C)[C@H]1CC[C@H]2[C@@H]3CCN4C(=O)CCC(=O)N4[C@@H]3CC[C@]12C` the growth at 10 µM (COLO 205) was 90.3%, the growth at 10 µM (HCC 2998) was 86.6% and the growth at 10 µM (UACC-62 [1]) was 88.1%. For the same molecule, the growth at 10 µM (MCF7) was 88.5%, the growth at 10 µM (BT-549) was 84.7% and the “diameter of the inhibition zone (DIZ)” value (Aspergillus niger) was “inactive”. It also gave a growth at 10 µM (K562) of 91%.

`CC(C)CCC[C@@H](C)[C@H]1CC[C@H]2C3=CCn4c(=O)ccc(=O)n4[C@@H]3CC[C@]12C` was tested, and the CC50 (NCI-H522 [2]) was 1540 nM, the CC50 (HCT-116) was 594 nM and the CC50 (M14) was 3320 nM. The CC50 (SK-MEL-28 [3]) was 4140 nM, the CC50 (OVCAR-3) was 4780 nM and the CC50 (OVCAR-8) was > 100000 nM. It also gave a CC50 (SN12C) of 5280 nM, a CC50 (UO-31 [4]) of 4190 nM and a growth at 10 µM (COLO 205) of -93.1%. For the same molecule, the growth at 10 µM (HCC 2998) was -100%, the growth at 10 µM (UACC-62 [1]) was -82.4% and the GI50 (OVCAR-5) was 1050 nM. It also gave a TGI (OVCAR-5) of 2870 nM, a GI50 (UO-31 [5]) of 237 nM and a TGI (UO-31 [5]) of 1150 nM. The CC50 (RPMI-8226) was > 100000 nM, the CC50 (NCI-H23) was 9000 nM and the growth at 10 µM (MCF7) was -92.5%. The growth at 10 µM (BT-549) was -30.9%, the “diameter of the inhibition zone (DIZ)” value (Aspergillus niger) was “inactive” and the growth at 10 µM (K562) was -40%. It also gave a GI50 (A549) of 325 nM, a TGI (A549) of 1240 nM and a GI50 (NCI-H226) of 1270 nM. For the same molecule, the TGI (NCI-H226) was 3260 nM, the GI50 (NCI-H522 [6]) was 175 nM and the TGI (NCI-H522 [6]) was 459 nM. The GI50 (SF-295) was 110 nM, the TGI (SF-295) was 627 nM and the GI50 (U-251) was 438 nM. It also gave a TGI (U-251) of 1590 nM, a GI50 (LOX IMVI) of 288 nM and a TGI (LOX IMVI) of 1050 nM. It also gave a GI50 (Malme-3M) of 1440 nM, a TGI (Malme-3M) of 3030 nM and a GI50 (MDA-MB-435) of 354 nM. For the same molecule, the TGI (MDA-MB-435) was 1780 nM, the GI50 (SK-MEL-2) was 286 nM and the TGI (SK-MEL-2) was 774 nM. The GI50 (SK-MEL-28 [7]) was 512 nM, the TGI (SK-MEL-28 [7]) was 1650 nM and the GI50 (UACC-62 [8]) was 544 nM. The TGI (UACC-62 [8]) was 1950 nM.

For `CC(C)CCC[C@@H](C)[C@H]1CC[C@H]2C3=CC[C@@H]4C(=O)C=CC(=O)[C@@H]4[C@@H]3CC[C@]12C`, the CC50 (NCI-H522 [2]) was > 100000 nM, the CC50 (HCT-116) was > 3910 nM and the CC50 (M14) was > 100000 nM. For the same molecule, the CC50 (SK-MEL-28 [3]) was > 100000 nM, the CC50 (OVCAR-3) was > 100000 nM and the CC50 (OVCAR-8) was > 8120 nM. The CC50 (SN12C) was > 100000 nM, the CC50 (UO-31 [4]) was > 1750 nM and the growth at 10 µM (COLO 205) was 12.4%. For the same molecule, the growth at 10 µM (HCC 2998) was -75.5%, the growth at 10 µM (UACC-62 [1]) was -63.2% and the GI50 (OVCAR-5) was 212 nM. For the same molecule, the TGI (OVCAR-5) was > 100000 nM, the GI50 (UO-31 [5]) was 72 nM and the TGI (UO-31 [5]) was 359 nM. The CC50 (RPMI-8226) was > 100000 nM, the CC50 (NCI-H23) was > 100000 nM and the growth at 10 µM (MCF7) was 8.65%. For the same molecule, the growth at 10 µM (BT-549) was -1.63%, the “diameter of the inhibition zone (DIZ)” value (Aspergillus niger) was “inactive” and the growth at 10 µM (K562) was 9.94%. For the same molecule, the GI50 (A549) was 58 nM, the TGI (A549) was 780 nM and the GI50 (NCI-H226) was 480 nM. For the same molecule, the GI50 (NCI-H522 [6]) was 803 nM, the TGI (NCI-H522 [6]) was > 100000 nM and the GI50 (SF-295) was 141 nM. For the same molecule, the TGI (SF-295) was 539 nM, the GI50 (U-251) was 94 nM and the TGI (U-251) was 1230 nM. It also gave a GI50 (LOX IMVI) of 227 nM, a TGI (LOX IMVI) of 1170 nM and a GI50 (Malme-3M) of 399 nM. For the same molecule, the TGI (Malme-3M) was 2000 nM, the GI50 (MDA-MB-435) was 229 nM and the TGI (MDA-MB-435) was 997 nM. The GI50 (SK-MEL-2) was 3370 nM, the TGI (SK-MEL-2) was > 100000 nM and the GI50 (SK-MEL-28 [7]) was 302 nM. The GI50 (UACC-62 [8]) was 752 nM and the TGI (UACC-62 [8]) was > 100000 nM.
